STAT1 blocker: reduces IFN-gamma driven STAT1 reporter signal; AID 920; inhibition, % at 5.5 µM; 0.35% of 200,000 active; NIH 3T3 STAT1-luciferase reporter, luminescence;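 active means inhibition above a set limit, the mean inhibition across all tested compounds plus 3 SD, cut at about 34% in these data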;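 further: 0% = IFN-gamma with DMSO and 100% = IFN-gamma with 300 µM nifuroxazide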
STAT3 act-1: activators of IL-6 induced STAT3 signaling; 0.91% of 190,000 active; activation (% of control), % at 5.6 µM; U3A cells, IL-6 STAT3-luciferase reporter, luminescence; 100% = signal with IL-6 EC80 alone;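 active means activation above the screen-wide mean of compound activation plus 3 SD, cut at about 130% in these data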;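 further: 0% = background luminescence of wells with medium and substrate only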
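Assay system – human STAT1-deficient U3A cells with stable STAT3-luciferase reporter · Also added – IL-6 (33 ng/mL) · Schedule – compound 1 h, then IL-6 6 h at 37 °C · Technique – reporter luminescence signal · Evaluation – % activation versus median of IL-6-stimulated wells · Benchmarks – IL-6-only wells as 100% reference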
TNF necrop inh: inhibitors of TNF-alpha induced necroptosis in Jurkat FADD-/- cells; AID 463075; 0.068% of 220,000 active; activation (protection from cell death), % at 10 µM; Jurkat FADD-/- TNF necroptosis rescue, ATP luminescence, 24 h; 0 = TNF only, 100 = no-TNF cells;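 active means activation, meaning protection from cell death, of at least 50% relative to plate controls; inactive means activation below 50%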;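 further: necroptosis triggered by 40 ng/mL TNF-alpha added together with compound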
L929 necroptosis: blocks zVAD induced death of L929 cells | L929 zVAD necroptosis rescue, ATP luminescence, 24 h; with zVAD 60 µM | viability rescue, % at 10 µM | 0.38% of 220,000 active;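 active means activation, scaled between plate controls, above about 75%, limit read from the data; inactive means activation under that limit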;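 further: 0% = zVAD with DMSO and 100% = DMSO alone without zVAD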
STAT3 blocker: inhibitors of IL-6 induced STAT3 signaling | U3A cells, IL-6 STAT3-luciferase reporter, luminescence; host cell line lacks STAT1 | inhibition, % at 5.5 µM | 0.89% of 190,000 active;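 active means inhibition above the mean inhibition across all screened compounds plus 3 SD, cut at about 44% in these data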;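 further: 0% = DMSO only wells and 100% = 100 µM nifuroxazide control wells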
STAT3 act-2: STAT3 activation, confirmation assay; 64% of 1,200 active; U3A STAT3-luciferase reporter, IL-6 potentiation, luminescence; U3A cells lack STAT1; 100 means same as IL-6 alone; potentiation (% of control), % at 5.7 µM; AID 1267; shares compounds with STAT3 act-1;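 active means percent activation of the STAT3 luciferase reporter above a set limit taken from the earlier primary screen, cut at about 130% in these data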;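 further: 0% = background signal of medium plus substrate and 100% = median of IL-6 with DMSO wells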
NFkB act STAT3ct: NF-kappaB activation in STAT3 activator counter-screen | shares compounds with STAT3 act-1 | human cells, NF-kappaB reporter activation | 11% of 1,200 active | AID 1309 | activation (% of control), % at 5.7 µM; in the data active means activation above about 120%;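 further: reporter induced by TNF-alpha stimulation; 100% = median of stimulated DMSO wells and 0% = no signal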
STAT1 act STAT3c: STAT1 activation in STAT3 activator counter-screen; AID 1318; activation (% of control), % at 5.7 µM; shares compounds with STAT3 act-1; 13% of 1,200 active; NIH 3T3 STAT1-luciferase reporter, IFN-gamma, luminescence;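 active means activation above the solvent-only control well mean plus 3 SD, set per screening run, cut at about 120% in these data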;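 further: 100% = IFN-gamma with DMSO median signal so 100% means no change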
Numbers without * were called inactive; . = no result shown. Hits are enriched below; roughly 2.1% of the tested compounds scored in any of these assays.

SMILES	STAT1 blocker	STAT3 act-1	TNF necrop inh	L929 necroptosis	STAT3 blocker	STAT3 act-2	NFkB act STAT3ct	STAT1 act STAT3c
CCOC(=O)c1c(-c2ccc(OC)cc2)csc1NC(=O)CSc1ncnc2sccc12	10	94	1	1	3	.	.	.
CC(=NCc1ccco1)c1c(C)[nH]n(-c2nc3ccccc3s2)c1=O	-43	92	-2	0	11	.	.	.
COc1ccc(C(=O)NCC(=O)N/N=C/c2cccc(OC(=O)c3ccco3)c2)cc1OC	-5	97	-2	0	9	.	.	.
CCOc1ccc(NC(=S)NC2CC3CCC(C2)N3Cc2ccco2)cc1 (centres undefined)	-3	104	-1	-1	-1	.	.	.
CCOc1ccc(-n2c(SCC(=O)Nc3nccs3)nnc2-c2ccoc2C)cc1	.	.	0	0	.	.	.	.
O=C(O)C1Cc2[nH]cnc2C(c2ccccc2O)N1 (centres undefined)	7	143*	1	2	-48	172*	103	115
Cc1ccc(NC(=O)C2=C(O)CCn3c2nc2ccccc23)cc1	-12	149*	-2	0	-47	124	101	104
O=C(Nc1ccccc1)Nc1cccc2cccnc12	-23	150*	-5	0	-62	147*	136*	152*
O=S(=O)(c1ccccc1)n1ccc2ccccc21	1	139*	0	0	-41	126	102	99
CCN(CC)c1ccc2c(C)c(CN3CCOCC3)c(=O)oc2c1	1	92	2	1	12	.	.	.
CCn1c(SCc2nc3ccccc3s2)nnc1-c1cccs1	-19	142*	-1	0	-40	143*	115	129*
CCN(CC)CCn1c(NC(=O)c2ccc(C(F)(F)F)cc2)nc2ccccc21	-9	107	1	0	-5	.	.	.
CC(C)Cc1cc(C(=O)Nc2cc(Cl)ccc2Cl)no1	-1	138*	1	0	-41	137*	112	116
O=C(O)/C=C/c1ccc([N+](=O)[O-])o1	5	102	-2	0	2	.	.	.
N=c1c2c(n(Cc3ccc([N+](=O)[O-])cc3)c3c1CCC3)CCCC2	4	96	-1	0	13	.	.	.
COc1cc(-c2nc3ccccc3s2)ccc1O	-4	141*	-2	0	-48	135*	94	121*
COc1ccccc1N(C(C)=O)c1nc(C)cc(C)c1C#N	12	165*	-1	0	-75	152*	101	100
N/C(=N\OC(=O)c1cccc2ccccc12)c1cccc([N+](=O)[O-])c1	-7	89	-2	0	24	.	.	.
C/C(Cn1cnc([N+](=O)[O-])n1)=N\NC(=O)c1ccccc1	-19	97	-1	-1	7	.	.	.
O=C(Nc1nccs1)c1sc2ccccc2c1Cl	-6	69	-4	0	38	.	.	.
O=C(CCCSc1nc2ccccc2s1)NCc1ccco1	-1	150*	0	1	-56	136*	101	97
O=C1CCCCCN1Cc1nnc(SCc2nc3ccccc3s2)n1-c1ccccn1	-28	140*	1	1	-39	151*	129*	145*
Fc1ccc2nc(Nc3nc4c(F)cccc4s3)sc2c1	-17	140*	-1	2	-54	169*	120	130*
Oc1ccc(Cl)cc1/C=C/c1ccc2cccc(O)c2n1	14	167*	-3	31	-74	156*	100	92
O=C(COC(=O)/C=C/c1ccccc1[N+](=O)[O-])NCC(F)(F)F	21	150*	-1	-2	-63	163*	104	101
SMILES	STAT1 blocker	STAT3 act-1	TNF necrop inh	L929 necroptosis	STAT3 blocker	STAT3 act-2	NFkB act STAT3ct	STAT1 act STAT3c
COc1ccccc1NC(=O)Cn1nc(-c2ccc3c(c2)OCCO3)ccc1=O	0	109	-1	19	-6	.	.	.
Cc1sc2nc(CN3CCCC3)nc(N3CCN(C(=O)c4ccco4)CC3)c2c1C	9	93	-1	0	16	.	.	.
O=C(CN1CCC(NC(=O)c2ccco2)CC1)Nc1cccc2ccccc12	4	103	1	0	-3	.	.	.
COc1ccc(C(=O)C2CCCN(Cc3c[nH]c4ccccc34)C2)c(OC)c1 (centres undefined)	10	142*	2	1	-44	141*	104	100
O=c1oc2ccccc2c(O)c1/C=C1\C=Nc2ccccc21	6	161*	-11	0	-76	152*	104	90
COc1cc(/C=C2/SC(=S)N(CC(=O)Nc3nc4ccccc4s3)C2=O)cc(OC)c1OC	-3	108	-4	0	1	.	.	.
O=c1c(Cl)c(N/N=C/c2ccc(Br)cc2)cnn1-c1ccccc1	-11	150*	-1	0	-55	126	101	102
Brc1cc(Br)c2nc(-c3cccs3)ccc2c1	-7	145*	0	0	-48	133	115	125*
Cc1noc(C)c1S(=O)(=O)N(CC(=O)N1CCn2c1nc1ccccc12)c1ccc(C(C)C)cc1	0	149*	0	0	-55	138*	105	110
O=C(CN1CCN(Cc2ccccc2)CC1)c1c[nH]c2ccccc12	3	138*	0	1	-42	123	100	98
COc1cccc(/C=N/NC(=O)C(=O)Nc2ccccc2OC(F)(F)C(F)F)c1	2	99	1	1	4	.	.	.
COC(=O)c1cnn(-c2nc3c(C)cccc3s2)c1C	-1	140*	-2	-1	-40	134*	108	116
Cn1c(/N=C/c2cc(Cl)ccc2O)nc2ccccc21	-4	157*	-4	0	-54	130	109	90
CCCn1c(N2CCN(CC(=O)c3c[nH]c4ccccc34)CC2)nc2c1c(=O)[nH]c(=O)n2C	1	147*	-9	0	-53	139*	104	97
O=C(CCN1CCOCC1)N1CCc2c([nH]c3ccccc23)C1c1cccc(Cl)c1 (centres undefined)	6	142*	1	0	-41	172*	110	87
Cc1ccc(NC(=O)CSc2nc3c([nH]c4ccccc43)c(=O)n2C)cc1	16	112	1	0	-5	.	.	.
COc1ccccc1C(=O)COC(=O)c1ccccc1O	-6	151*	0	1	-56	150*	106	105
O=C(NC(=S)Nc1nc2c(s1)CCCC2)c1ccccc1	-24	148*	1	0	-61	206*	142*	200*
O=C(N/C(=C/c1ccc(Cl)cc1)c1nc2ccccc2[nH]1)c1ccco1	-6	109	-4	0	-6	.	.	.
c1ccc2c(c1)CCCN2c1nc2ccccc2n2cnnc12	-7	164*	-3	1	-65	163*	110	109

From PubChem BioAssay
